# What was measured:
# [1] = tested on: Salmonella typhimurium; test: Mutagenic activity in Salmonella typhimurium TA-100 at 60 nmol/plate by Ames test; type: toxicity, organism-based; settings: salmonella enterica subsp. enterica serovar typhimurium
# How it was run: (§1)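 Ames plate-incorporation assay in Salmonella typhimurium TA-98 or TA-100 without rat liver S9. Compound was dissolved in Me2SO, with final Me2SO held at 0.1 mL per 15 mL medium on every plate, controls included. The top level tested was near that giving 10% growth inhibition. Read-out was revertant count in excess of solvent controls.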
# [2] = tested on: Schistosoma japonicum; test: Antischistosomal activity against Schistosoma japonicum infected mouse assessed as reduction in number of worms at 250 mg/kg, po single dose; type: functional
# [3] = tested on: Schistosoma japonicum; test: Antischistosomal activity against Schistosoma japonicum infected mouse assessed as mouse with parasital cures at 500 mg/kg, po single dose; type: functional
# [4] = tested on: Salmonella typhimurium; test: Mutagenic activity in Salmonella typhimurium TA-100 at 60 nmol/plate by Ames test in presence of rat liver microsomes S9 fraction; type: toxicity, organism-based; settings: salmonella enterica subsp. enterica serovar typhimurium
# How it was run: as §1, with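 “with” for “without”, “microsomal S9 fraction.” for “S9.”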
# [5] = tested on: Salmonella typhimurium; test: Mutagenic activity in Salmonella typhimurium TA-98 at 17 nmol/plate by Ames test; type: toxicity, organism-based; settings: salmonella enterica subsp. enterica serovar typhimurium; how it was run: as §1
# [6] = tested on: Schistosoma japonicum; test: Antischistosomal activity against Schistosoma japonicum infected mouse assessed as mouse with parasital cures at 250 mg/kg, po single dose; type: functional
# [7] = tested on: Schistosoma japonicum; test: Antischistosomal activity against Schistosoma japonicum infected mouse assessed as reduction in number of worms at 125 mg/kg, po single dose; type: functional
# [8] = tested on: Schistosoma japonicum; test: Antischistosomal activity against Schistosoma japonicum infected mouse assessed as mouse with parasital cures at 125 mg/kg, po single dose; type: functional
# [9] = tested on: Schistosoma japonicum; test: Antischistosomal activity against Schistosoma japonicum infected mouse assessed as reduction in number of worms at 50 mg/kg, po single dose; type: functional
# [10] = tested on: Schistosoma japonicum; test: Antischistosomal activity against Schistosoma japonicum infected mouse assessed as mouse with parasital cures at 50 mg/kg, po single dose; type: functional
# [11] = tested on: Salmonella typhimurium; test: Mutagenic activity in Salmonella typhimurium TA-100 at 17 nmol/plate by Ames test in presence of rat liver microsomes S9 fraction; type: toxicity, organism-based; settings: salmonella enterica subsp. enterica serovar typhimurium
# How it was run: as §1, with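 “with” for “without”, “microsomal S9 fraction.” for “S9.”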
# [12] = tested on: Salmonella typhimurium; test: Mutagenic activity in Salmonella typhimurium TA-98 at 60 nmol/plate by Ames test; type: toxicity, organism-based; settings: salmonella enterica subsp. enterica serovar typhimurium; how it was run: as §1
# [13] = tested on: Salmonella typhimurium; test: Mutagenic activity in Salmonella typhimurium TA-98 at 17 nmol/plate by Ames test in presence of rat liver microsomes S9 fraction; type: toxicity, organism-based; settings: salmonella enterica subsp. enterica serovar typhimurium
# How it was run: as §1, with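 “with” for “without”, “microsomal S9 fraction.” for “S9.”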
# [14] = tested on: Salmonella typhimurium; test: Mutagenic activity in Salmonella typhimurium TA-98 at 60 nmol/plate by Ames test in presence of rat liver microsomes S9 fraction; type: toxicity, organism-based; settings: salmonella enterica subsp. enterica serovar typhimurium
# How it was run: as §1, with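 “with” for “without”, “microsomal S9 fraction.” for “S9.”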
# [15] = tested on: Salmonella typhimurium; test: Mutagenic activity in Salmonella typhimurium TA-100 at 17 nmol/plate by Ames test; type: toxicity, organism-based; settings: salmonella enterica subsp. enterica serovar typhimurium; how it was run: as §1
# [16] = tested on: Schistosoma japonicum; test: Antischistosomal activity against Schistosoma japonicum infected mouse assessed as reduction in number of worms at 500 mg/kg, po single dose; type: functional
# [17] = tested on: Salmonella typhimurium; test: Mutagenic activity in Salmonella typhimurium TA-98 at 158 nmol/plate by Ames test; type: toxicity, organism-based; settings: salmonella enterica subsp. enterica serovar typhimurium
# [18] = tested on: Salmonella typhimurium; test: Mutagenic activity in Salmonella typhimurium TA-100 at 16 nmol/plate by Ames test; type: toxicity, organism-based; settings: salmonella enterica subsp. enterica serovar typhimurium
# [19] = tested on: Salmonella typhimurium; test: Mutagenic activity in Salmonella typhimurium TA-98 at 16 nmol/plate by Ames test in presence of rat liver microsomes S9 fraction; type: toxicity, organism-based; settings: salmonella enterica subsp. enterica serovar typhimurium
# [20] = tested on: Schistosoma japonicum; test: Antischistosomal activity against Schistosoma japonicum infected mouse assessed as reduction in number of worms at 10 mg/kg, po single dose; type: functional
# [21] = tested on: Salmonella typhimurium; test: Mutagenic activity in Salmonella typhimurium TA-100 at 158 nmol/plate by Ames test; type: toxicity, organism-based; settings: salmonella enterica subsp. enterica serovar typhimurium
# [22] = tested on: Salmonella typhimurium; test: Mutagenic activity in Salmonella typhimurium TA-100 at 53 nmol/plate by Ames test in presence of rat liver microsomes S9 fraction; type: toxicity, organism-based; settings: salmonella enterica subsp. enterica serovar typhimurium
# [23] = tested on: Salmonella typhimurium; test: Mutagenic activity in Salmonella typhimurium TA-100 at 16 nmol/plate by Ames test in presence of rat liver microsomes S9 fraction; type: toxicity, organism-based; settings: salmonella enterica subsp. enterica serovar typhimurium
# [24] = tested on: Salmonella typhimurium; test: Mutagenic activity in Salmonella typhimurium TA-98 at 53 nmol/plate by Ames test in presence of rat liver microsomes S9 fraction; type: toxicity, organism-based; settings: salmonella enterica subsp. enterica serovar typhimurium
# [25] = tested on: Schistosoma japonicum; test: Antischistosomal activity against Schistosoma japonicum infected mouse assessed as mouse with parasital cures at 5 mg/kg, po single dose; type: functional
# [26] = tested on: Schistosoma japonicum; test: Antischistosomal activity against Schistosoma japonicum infected mouse assessed as mouse with parasital cures at 20 mg/kg, po single dose; type: functional
# [27] = tested on: Salmonella typhimurium; test: Mutagenic activity in Salmonella typhimurium TA-98 at 53 nmol/plate by Ames test; type: toxicity, organism-based; settings: salmonella enterica subsp. enterica serovar typhimurium
# [28] = tested on: Salmonella typhimurium; test: Mutagenic activity in Salmonella typhimurium TA-100 at 5 nmol/plate by Ames test in presence of rat liver microsomes S9 fraction; type: toxicity, organism-based; settings: salmonella enterica subsp. enterica serovar typhimurium
# [29] = tested on: Schistosoma japonicum; test: Antischistosomal activity against Schistosoma japonicum infected mouse assessed as reduction in number of worms at 7 mg/kg, po single dose; type: functional
# [30] = tested on: Salmonella typhimurium; test: Mutagenic activity in Salmonella typhimurium TA-98 at 5 nmol/plate by Ames test in presence of rat liver microsomes S9 fraction; type: toxicity, organism-based; settings: salmonella enterica subsp. enterica serovar typhimurium
# [31] = tested on: Schistosoma japonicum; test: Antischistosomal activity against Schistosoma japonicum infected mouse assessed as mouse with parasital cures at 7 mg/kg, po single dose; type: functional
# [32] = tested on: Salmonella typhimurium; test: Mutagenic activity in Salmonella typhimurium TA-100 at 158 nmol/plate by Ames test in presence of rat liver microsomes S9 fraction; type: toxicity, organism-based; settings: salmonella enterica subsp. enterica serovar typhimurium
# [33] = tested on: Schistosoma japonicum; test: Antischistosomal activity against Schistosoma japonicum infected mouse assessed as reduction in number of worms at 20 mg/kg, po single dose; type: functional
# [34] = tested on: Schistosoma japonicum; test: Antischistosomal activity against Schistosoma japonicum infected mouse assessed as reduction in number of worms at 5 mg/kg, po single dose; type: functional
# [35] = tested on: Schistosoma japonicum; test: Antischistosomal activity against Schistosoma japonicum infected mouse assessed as mouse with parasital cures at 10 mg/kg, po single dose; type: functional
# [36] = tested on: Salmonella typhimurium; test: Mutagenic activity in Salmonella typhimurium TA-98 at 16 nmol/plate by Ames test; type: toxicity, organism-based; settings: salmonella enterica subsp. enterica serovar typhimurium
# [37] = tested on: Salmonella typhimurium; test: Mutagenic activity in Salmonella typhimurium TA-100 at 53 nmol/plate by Ames test; type: toxicity, organism-based; settings: salmonella enterica subsp. enterica serovar typhimurium
# [38] = tested on: Salmonella typhimurium; test: Mutagenic activity in Salmonella typhimurium TA-98 at 158 nmol/plate by Ames test in presence of rat liver microsomes S9 fraction; type: toxicity, organism-based; settings: salmonella enterica subsp. enterica serovar typhimurium
# [39] = tested on: Salmonella typhimurium; test: Mutagenic activity in Salmonella typhimurium TA-100 at 5 nmol/plate by Ames test; type: toxicity, organism-based; settings: salmonella enterica subsp. enterica serovar typhimurium
# [40] = tested on: Salmonella typhimurium; test: Mutagenic activity in Salmonella typhimurium TA-98 at 5 nmol/plate by Ames test; type: toxicity, organism-based; settings: salmonella enterica subsp. enterica serovar typhimurium
smiles,measurement,setting,value
O=C=Nc1ccc(Nc2ccc([N+](=O)[O-])cc2)cc1,Activity,[1],Toxic
same,inhibition in vivo at 250 mg/kg,[2],0%
same,Activity,[3],0%
same,Activity,[4],Toxic
same,Activity,[5],Toxic
same,Activity,[6],0%
same,inhibition in vivo at 125 mg/kg,[7],0%
same,Activity,[8],0%
same,inhibition in vivo at 50 mg/kg,[9],0%
same,Activity,[10],0%
same,Activity,[11],Toxic
same,Activity,[12],Toxic
same,Activity,[13],Toxic
same,Activity,[14],Toxic
same,Activity,[15],Toxic
same,inhibition in vivo at 500 mg/kg,[16],0%
O=[N+]([O-])c1ccc(Nc2ccc(N=C=S)cc2)cc1 [AMOSCANATE],Activity,[17],Non-toxic
same,Activity,[18],Non-toxic
same,Activity,[19],Non-toxic
same,inhibition in vivo at 10 mg/kg,[20],99%
same,Activity,[21],Non-toxic
same,Activity,[22],Non-toxic
same,Activity,[23],Non-toxic
same,Activity,[24],Non-toxic
same,Activity,[25],14%
same,Activity,[26],100%
same,Activity,[27],Non-toxic
same,Activity,[28],Non-toxic
same,inhibition in vivo at 7 mg/kg,[29],82%
same,Activity,[30],Non-toxic
same,Activity,[31],25%
same,Activity,[32],Non-toxic
same,inhibition in vivo at 20 mg/kg,[33],100%
same,inhibition in vivo at 5 mg/kg,[34],68%
same,Activity,[35],92%
same,Activity,[36],Non-toxic
same,Activity,[37],Non-toxic
same,Activity,[38],Non-toxic
same,Activity,[39],Non-toxic
same,Activity,[40],Non-toxic

# From ChEMBL document CHEMBL3244237, “Differences in antischistosomal and mutagenic properties between an isothiocyano- and an isocyanonitrodiphenylamine” (J Med Chem, 1977)
